Source: PubChem
Neddyl block: blocks human cullin neddylation. P61081+Q13564. TR-FRET cullin neddylation, biochemical. calls only at 25 µM. 0.58% of 360,000 active; in the data active = inhibition above about 36%
Apaf-1 inh: blocks human Apaf-1 apoptosome activity; inhibition, % at 20 µM; AID 489030; 0.71% of 330,000 active; O14727; reconstituted apoptosome caspase-3 activity, DEVD-Rh110 fluorescence; active = inhibition of at least 40% at 20 µM;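 also: plate controls were DMSO wells for no effect and DEVD-CHO caspase inhibitor wells for full effect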
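detection = Rh110 fluorescence intensity | test system = biochemical Apaf-1 apoptosome reconstitution | also added = cytochrome c and DEVD-Rh110 substrate | schedule = 30 min plus 50 min, RT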
RAD54 branch: inhibitors of human RAD54 branch migration. Q92698. RAD54 Holliday junction branch migration, FAM/BHQ fluorescence. inhibition, % at 10.4 µM. 0.14% of 360,000 active. AID 602329;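 active = mean normalized replicate activity at least 40 and at least half of replicates scoring 40 or more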;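 also: 0% = median of neutral control wells and 100% = median of positive control wells; inhibitors cause a drop in the FAM fluorescence signal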
Target sequence (Q92698 whole entry, looked up): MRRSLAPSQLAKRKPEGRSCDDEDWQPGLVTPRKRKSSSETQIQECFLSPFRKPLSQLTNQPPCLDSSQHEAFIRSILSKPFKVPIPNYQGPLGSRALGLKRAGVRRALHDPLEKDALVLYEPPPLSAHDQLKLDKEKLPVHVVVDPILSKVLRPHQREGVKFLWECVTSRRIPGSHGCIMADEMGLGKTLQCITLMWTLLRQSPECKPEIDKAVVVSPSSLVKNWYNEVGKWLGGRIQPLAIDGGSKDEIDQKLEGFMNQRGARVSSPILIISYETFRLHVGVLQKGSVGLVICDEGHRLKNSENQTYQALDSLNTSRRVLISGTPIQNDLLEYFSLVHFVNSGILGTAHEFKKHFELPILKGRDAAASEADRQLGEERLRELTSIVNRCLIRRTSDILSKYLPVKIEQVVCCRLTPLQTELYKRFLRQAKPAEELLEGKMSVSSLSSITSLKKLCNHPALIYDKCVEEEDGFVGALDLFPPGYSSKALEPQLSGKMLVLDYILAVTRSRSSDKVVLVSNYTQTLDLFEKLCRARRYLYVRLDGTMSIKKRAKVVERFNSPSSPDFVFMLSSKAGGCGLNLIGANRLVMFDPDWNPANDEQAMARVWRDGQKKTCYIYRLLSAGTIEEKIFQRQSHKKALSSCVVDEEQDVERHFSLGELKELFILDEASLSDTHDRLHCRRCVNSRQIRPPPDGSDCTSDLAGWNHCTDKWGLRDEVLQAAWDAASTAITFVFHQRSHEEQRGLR
DNA FID counter: fluorescent intercalator displacement, NS3 helicase counter-screen; DNA fluorescent intercalator displacement, fluorescence; inhibition, % at 7.9 µM; 0.17% of 290,000 active; AID 1845; in the data active = inhibition above about 37%;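 also: 0% = vehicle and 100% = reference compound; higher means more ethidium bromide displaced from hairpin DNA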
RAD52 anneal inh: blocks human RAD52 DNA annealing. recombinant RAD52 DNA annealing, FRET fluorescence. inhibition, % at 18.7 µM. 0.46% of 360,000 active;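 active = every replicate showing at least 50% inhibition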
UBC13 polyUb: inhibitors of human UBC13 polyubiquitin chain formation; inhibition, % at 20 µM; 0.47% of 330,000 active; TR-FRET; AID 485273; P61088; in the data active = inhibition above about 45%, passing the limit was not always enough
Neddyl inh conf: confirmation of human cullin neddylation inhibitors | shares compounds with Neddyl block | TR-FRET cullin neddylation biochemical assay | calls only at 25 µM | 13% of 1,800 active; in the data active = inhibition above about 40%;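 also: neddylation substrate is the cullin 1 ring ligase complex with SKP2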
* hit, by the source's call; i = inactive; nt = not tested or not shown; + = active, no number. This is a sample that favours compounds with a hit; in the whole collection about 1.6% have one here.

SMILES	Neddyl block	Apaf-1 inh	RAD54 branch	DNA FID counter	RAD52 anneal inh	UBC13 polyUb	Neddyl inh conf
COc1ccc(NCc2cc3ccccc3[nH]c2=O)cc1	i	15	-2	0	nt	-36	nt
COc1ccccc1S(=O)(=O)N[C@@H]1CC[C@@H](CCNC(=O)C2CC2)O[C@@H]1CO	nt	nt	2	nt	0	nt	nt
O=C(c1cccc(C(=O)N2CCN(c3ncccn3)CC2)c1)N1CCN(c2ncccn2)CC1	i	-7	-1	-28	nt	-4	nt
Cc1c(C)c2ccc(OC(C)C(=O)N3C[C@H]4C[C@@H](C3)c3cccc(=O)n3C4)c(C)c2oc1=O (stereo partly drawn)	+	5	-17	-22	1	-12	i
O=c1c2ccccc2nc2ccc(NCc3ccco3)nn12	+	4	0	-1	nt	-13	i
CN(C)c1ccc(/C=N/NC(=O)CCc2nc3ccccc3[nH]2)cc1	+	-1	nt	-2	-7	-8	+
CCN(CC)CCNC(=S)Nc1ccc2nc(N3CCOCC3)cc(C)c2c1	i	6	2	15	22	0	nt
Cn1nc(-c2ccccc2)cc1NS(=O)(=O)c1ccccc1	i	1	nt	-10	-2	4	nt
O=C(Cc1ccccn1)N1CC(=O)N2[C@H](CO)[C@H](c3ccc(C#CC4CCCC4)cc3)[C@H]2C1	nt	nt	nt	nt	-13	nt	nt
O=C(NCC[C@H]1CC[C@H](NS(=O)(=O)c2ccc(Cl)cc2)[C@@H](CO)O1)c1ccccc1F	nt	nt	-3	nt	1	nt	nt
CN(C(=O)COC(=O)c1ccc(-c2ccc(O)cc2)cc1)C1CCS(=O)(=O)C1 (stereo not drawn)	+	-13	-4	-3	-7	13	i
C#CCOCCOCCOCCNc1nc(N2CCN(C(=O)[C@H](CCCCN)n3cc(CCCC)nn3)CC2)nc(N2CCN(C(=O)[C@H](Cc3ccc(O)cc3)n3cc(CCO)nn3)CC2)n1	i	20	-17	13	nt	90*	nt
CCN(CC)c1ccc(C=Nc2ccc(C)cc2C)c(O)c1	i	5	nt	3	-2	18	nt
O=C(N/N=C/c1sc(N2CCOCC2)nc1-c1ccccc1)c1cccc(S(=O)(=O)N2CCOCC2)c1	+	12	nt	-40	-275	-15	nt
CCN1[C@@H]2Cn3c(ccc(-c4cccc(F)c4)c3=O)[C@H]1[C@@H](C(=O)NCCCN(C)C)[C@@H]2CO	nt	nt	2	nt	11	nt	nt
CCC(=O)N1[C@@H](C#N)[C@H](c2ccccc2-c2ccccc2)[C@@H]1CO	nt	nt	nt	nt	71*	nt	nt
O=[N+]([O-])c1ccc(O)c(/C=N/Nc2ccccn2)c1	i	nt	1	9	-2	nt	nt
CCOc1ccc(/C=N/NC(=O)c2cc3c(OC)cccc3[nH]2)cc1	+	3	-4	-22	-11	-8	i
C[C@H]1CN([C@@H](C)CO)C(=O)c2cc(C#CC3(O)CCCC3)cnc2O[C@@H]1CN(C)Cc1ccccc1	nt	nt	-1	nt	-1	nt	nt
Cn1c(=O)c2nc(NCc3ccccc3)cnc2n(C)c1=O	+	-34	-4	-9	-83	8	+
CN(C)CC#Cc1ccc([C@H]2[C@H](CO)N3CCCCN(C(=O)CN(C)C)C[C@@H]23)cc1	nt	nt	-17	nt	74*	nt	nt
COc1cc(/C=C/C(=O)OCC(=O)Nc2cc(S(=O)(=O)N3CCCCC3)ccc2C)ccc1O	+	-16	nt	-21	-13	-32	i
O=C(C1CC1)N1CC[C@@H]2[C@H](CO)Nc3ccc(C4=CCCCC4)cc3[C@@H]21	nt	nt	nt	nt	25	nt	nt
COc1ccc(C2C3=C(Nc4ncnn42)c2ccccc2CCC3)cc1 (stereo not drawn)	+	-11	6	-20	nt	3	i
COc1ccccc1NC(=O)N1CC[C@H]2[C@@H]1c1cc(-c3ccc(F)cc3)ccc1N(C)[C@H]2CO	nt	nt	1	nt	-10	nt	nt
SMILES	Neddyl block	Apaf-1 inh	RAD54 branch	DNA FID counter	RAD52 anneal inh	UBC13 polyUb	Neddyl inh conf
COCC#Cc1cnc2c(c1)C(=O)N([C@@H](C)CO)C[C@H](C)[C@@H](CN(C)Cc1ccc3c(c1)OCO3)O2	nt	nt	-10	nt	-19	nt	nt
NC(=O)c1nsc(C(=O)N(c2ccccc2)C(C(=O)NCC2CCCO2)c2cccs2)c1N (stereo not drawn)	+	-11	nt	-16	24	40	i
CCCNC(=O)N1CCC2(CC1)CN(Cc1cccc(F)c1)[C@H](CO)c1[nH]c3cc(OC)ccc3c12	nt	nt	nt	nt	-58	nt	nt
COc1cc(C(=O)NN=Cc2ccc(N(C)C)cc2)cc(OC)c1OC	+	nt	1	nt	-16	nt	+
O=c1oc2ccccc2cc1-c1cn2cccnc2n1	+	-4	6	-1	nt	-7	+
COC(=O)c1ccc2nc(-c3ccc(F)cc3)c(Cc3ccccc3OC)n2c1	+	nt	nt	nt	-204	nt	i
Cc1cc(C)n2nc(-c3ccc(Cl)cc3)cc2n1	i	17	9	-20	-9	4	nt
COc1ccc(OCC(=O)OCC(=O)NC2CCCCC2C)cc1 (stereo not drawn)	i	-15	-7	nt	2	16	nt
COc1ccc(CNC2CCCc3ccccc32)c(OC)c1 (stereo not drawn)	i	11	-3	9	-5	-5	nt
CCS(=O)(=O)Nc1ccc(C2=NN(C(=O)c3ccco3)C(c3cccs3)C2)cc1 (stereo not drawn)	+	22	-5	-32	-19	2	i
C[C@H]1CN([C@@H](C)CO)C(=O)c2cccc(NC(=O)Nc3ccccc3)c2O[C@H]1CN(C)Cc1ccncc1	nt	nt	6	nt	4	nt	nt
O=C(C[C@@H]1CC[C@H]2[C@@H](COC[C@H](O)CN2CCC(F)(F)F)O1)N1CCC(Cc2ccccc2)CC1	nt	nt	-10	nt	-6	nt	nt
Cc1ccc(Cn2c(=N)c(C(=O)NCc3ccco3)cc3c(=O)n4ccccc4nc32)cc1	+	7	7	-4	nt	-1	nt
Cc1ccc(C(=O)N[C@@H](C)CN2C3=NC[C@H](C(C)C)N3C[C@H]2Cc2ccc(O)cc2)cc1Br	i	15	13	12	30	42	nt
O=S(=O)([N-]c1nc2ccccc2nc1-n1cc[n+](Cc2ccccc2)c1)c1ccccc1	+	-1	8	-7	-29	10	+
O=C(c1ccncc1)N1C[C@@H]2N[C@H](C1)C2c1ccc(/C=C/c2ccccc2)cc1 (stereo partly drawn)	nt	nt	nt	nt	4	nt	nt
O=C(NCC[C@@H]1CC[C@@H](NC(=O)Nc2cc(F)ccc2F)[C@H](CO)O1)Nc1ccc(F)cc1	nt	nt	16	nt	56*	nt	nt
CCS(=O)(=O)Nc1ccc2c(c1)C(=O)N(C)[C@@H]1CC[C@@H](CC(=O)N[C@@H]3CCN(Cc4ccccc4)C3)O[C@H]1CO2	nt	nt	4	nt	6	nt	nt
